Laboratory results from ChEMBL document CHEMBL1128446, “Pyrazinoic acid esters with broad spectrum in vitro antimycobacterial activity” (1995).
Converted amounts (≈) assume the structure as drawn.

Columns and labels:
Assay type in all cases: functional
[1] = test system: Mycobacterium tuberculosis; experiment: Minimum Inhibitory Concentration against Mycobacterium tuberculosis ATCC 27294
Summary of the method: (§1)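 Broth macrodilution in tubes of modified Middlebrook 7H10 broth (agar and malachite green omitted) with 10% OADC and 0.05% Tween 80 at pH 5.8. Cultures were grown 3 days at 37 °C on a rotary shaker, then diluted with 7H10 broth to 1 Klett unit/mL. Stocks were made in water or DMSO and filter-sterilised; 2-fold serial dilutions were tested. Tubes shaken 7–10 days at 37 °C, with a drug-free control. MIC = lowest concentration (μg/mL) with no visible turbidity.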

Mycobacterium avium [2] = experiment: Minimum Inhibitory Concentration in clinical isolates against Mycobacterium avium complex 101; summary of the method: as §1
Mycobacterium avium [3] = experiment: Minimum Inhibitory Concentration against clinical isolates of Mycobacterium avium complex ATCC 49601; summary of the method: as §1
Mycobacterium kansasii = experiment: Minimum Inhibitory Concentration against clinical isolates of Mycobacterium kansasii S
Summary of the method: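 Grown 3 days at 37 °C on a rotary shaker in modified Middlebrook 7H10 broth (agar and malachite green omitted) with 10% OADC and 0.05% Tween 80. Diluted to 1 Klett unit/mL. Tubes held serial 2-fold dilutions in 7H10 broth at pH 5.8, from stocks in water or DMSO, and were shaken at 37 °C for 7–10 days with a drug-free control. MIC was the lowest concentration with no visible turbidity.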

[4] = test system: Mycobacterium tuberculosis; experiment: Minimum Inhibitory Concentration against Mycobacterium tuberculosis ATCC 35801; summary of the method: as §1
Mycobacterium avium [5] = experiment: Minimum Inhibitory Concentration in clinical isolates against Mycobacterium avium complex ATCC 49601; summary of the method: as §1
[6] = Mycobacterium tuberculosis, ATCC 27294, read-out: MIC

CCCCCCC(C)OC(=O)c1cnc(F)cn1 (centres undefined)
MIC [1, 6]: 2 mg/L (≈ 7.86 µM) | MIC (Mycobacterium avium [2]): 32 mg/L (≈ 126 µM) | MIC (Mycobacterium avium [3]): 64 mg/L (≈ 252 µM) | MIC (Mycobacterium kansasii): < 0.03 mg/L | MIC [4]: 4 mg/L (≈ 15.7 µM)

CCCCCCCC(C)OC(=O)c1cnc(Cl)cn1 (centres undefined)
MIC [1, 6]: 1 mg/L (≈ 3.51 µM) | MIC (Mycobacterium avium [2]): 32 mg/L (≈ 112 µM) | MIC (Mycobacterium avium [3]): 32 mg/L (≈ 112 µM) | MIC (Mycobacterium kansasii): < 0.03 mg/L | MIC [4]: 0.5 mg/L (≈ 1.76 µM)

CCCCCCCOC(=O)c1cnc(C)cn1
MIC [1, 6]: 0.5 mg/L (≈ 2.12 µM) | MIC (Mycobacterium avium [2]): 32 mg/L (≈ 135 µM) | MIC (Mycobacterium avium [3]): 32 mg/L (≈ 135 µM) | MIC (Mycobacterium kansasii): 4 mg/L (≈ 16.9 µM) | MIC [4]: 0.25 mg/L (≈ 1.06 µM)

CCCCCCCCC(C)(CCCC)OC(=O)c1cnc(Cl)cn1 (centres undefined)
MIC [1, 6]: 16 mg/L (≈ 45.1 µM) | MIC (Mycobacterium avium [2]): > 64 mg/L | MIC (Mycobacterium avium [3]): > 64 mg/L | MIC (Mycobacterium kansasii): 16 mg/L (≈ 45.1 µM) | MIC [4]: 16 mg/L (≈ 45.1 µM)

CCCCCCCCCCOC(=O)c1cnccn1
MIC [1, 6]: 0.5 mg/L (≈ 1.89 µM) | MIC (Mycobacterium avium [2]): 32 mg/L (≈ 121 µM) | MIC (Mycobacterium avium [3]): 8 mg/L (≈ 30.3 µM) | MIC (Mycobacterium kansasii): 0.25 mg/L (≈ 0.946 µM) | MIC [4]: 0.25 mg/L (≈ 0.946 µM)

CCCCCCCCCOC(=O)c1cnc(C)cn1
MIC [1, 6]: 1 mg/L (≈ 3.78 µM) | MIC (Mycobacterium avium [2]): 64 mg/L (≈ 242 µM) | MIC (Mycobacterium avium [3]): 32 mg/L (≈ 121 µM) | MIC (Mycobacterium kansasii): 2 mg/L (≈ 7.57 µM) | MIC [4]: 1 mg/L (≈ 3.78 µM)

CCCCCCCCC(C)(C)OC(=O)c1cnc(Cl)cn1
MIC [1, 6]: 0.125 mg/L (≈ 0.4 µM) | MIC (Mycobacterium avium [2]): 64 mg/L (≈ 205 µM) | MIC (Mycobacterium avium [3]): 64 mg/L (≈ 205 µM) | MIC (Mycobacterium kansasii): 1 mg/L (≈ 3.2 µM) | MIC [4]: 1 mg/L (≈ 3.2 µM)

CCCCCC(C)OC(=O)c1cnc(Cl)cn1 (centres undefined)
MIC [1, 6]: 0.06 mg/L (≈ 0.234 µM) | MIC (Mycobacterium avium [2]): 32 mg/L (≈ 125 µM) | MIC (Mycobacterium avium [3]): 32 mg/L (≈ 125 µM) | MIC (Mycobacterium kansasii): < 0.125 mg/L | MIC [4]: 0.5 mg/L (≈ 1.95 µM)

CCCCCCCCCCOC(=O)c1cnc(Cl)cn1
MIC [1, 6]: 0.5 mg/L (≈ 1.67 µM) | MIC (Mycobacterium avium [2]): 32 mg/L (≈ 107 µM) | MIC (Mycobacterium avium [3]): 16 mg/L (≈ 53.5 µM) | MIC (Mycobacterium kansasii): 0.5 mg/L (≈ 1.67 µM) | MIC [4]: 0.25 mg/L (≈ 0.837 µM)

CCCCCCCCCOC(=O)c1cnc(Cl)cn1
MIC [1, 6]: < 0.03 mg/L | MIC (Mycobacterium avium [2]): 32 mg/L (≈ 112 µM) | MIC (Mycobacterium avium [3]): 16 mg/L (≈ 56.2 µM) | MIC (Mycobacterium kansasii): 0.125 mg/L (≈ 0.439 µM) | MIC [4]: 1 mg/L (≈ 3.51 µM)

CCCCCC(CC)OC(=O)c1cnc(Cl)cn1 (centres undefined)
MIC [1, 6]: 0.25 mg/L (≈ 0.923 µM) | MIC (Mycobacterium avium [2]): > 256 mg/L | MIC (Mycobacterium avium [3]): 256 mg/L (≈ 945 µM) | MIC (Mycobacterium kansasii): 0.125 mg/L (≈ 0.462 µM) | MIC [4]: 1 mg/L (≈ 3.69 µM)

Cc1cnc(C(=O)O)cn1
MIC [1, 6]: 64 mg/L (≈ 463 µM) | MIC (Mycobacterium avium [2]): 1020 mg/L (≈ 7410 µM) | MIC (Mycobacterium kansasii): 1020 mg/L (≈ 7410 µM) | MIC [4]: 64 mg/L (≈ 463 µM) | MIC (Mycobacterium avium [5]): > 1020 mg/L

O=C(O)c1cnc(Cl)cn1
MIC [1, 6]: 64 mg/L (≈ 404 µM) | MIC (Mycobacterium kansasii): 64 mg/L (≈ 404 µM) | MIC [4]: 64 mg/L (≈ 404 µM) | MIC (Mycobacterium avium [5]): > 1020 mg/L

Cc1ccc(C(C)OC(=O)c2cnc(Cl)cn2)cc1 (centres undefined)
MIC [1, 6]: 1 mg/L (≈ 3.61 µM) | MIC (Mycobacterium avium [2]): 256 mg/L (≈ 925 µM) | MIC (Mycobacterium avium [3]): 16 mg/L (≈ 57.8 µM) | MIC (Mycobacterium kansasii): 1 mg/L (≈ 3.61 µM) | MIC [4]: 1 mg/L (≈ 3.61 µM)

O=C(OCCc1ccc(Cl)cc1)c1cnc(Cl)cn1
MIC [1, 6]: 2 mg/L (≈ 6.73 µM) | MIC (Mycobacterium avium [2]): 16 mg/L (≈ 53.8 µM) | MIC (Mycobacterium avium [3]): 8 mg/L (≈ 26.9 µM) | MIC (Mycobacterium kansasii): 0.5 mg/L (≈ 1.68 µM) | MIC [4]: 32 mg/L (≈ 108 µM)

O=C(Oc1ccc(F)cc1)c1cnccn1
MIC [1]: 32 mg/L (≈ 147 µM) | MIC [1, 6]: 32 mg/L (≈ 147 µM) | MIC (Mycobacterium avium [2]): 128 mg/L (≈ 587 µM) | MIC (Mycobacterium kansasii): 64 mg/L (≈ 293 µM) | MIC (Mycobacterium avium [5]): 128 mg/L (≈ 587 µM)

CCCCCCCC(OC(=O)c1cnc(Cl)cn1)C(C)C (centres undefined)
MIC [1, 6]: 0.5 mg/L (≈ 1.6 µM) | MIC (Mycobacterium avium [2]): > 256 mg/L | MIC (Mycobacterium avium [3]): 256 mg/L (≈ 818 µM) | MIC (Mycobacterium kansasii): 0.25 mg/L (≈ 0.799 µM) | MIC [4]: 2 mg/L (≈ 6.39 µM)

CCCCCCCCOC(=O)c1cnc(Cl)cn1
MIC [1, 6]: 0.06 mg/L (≈ 0.222 µM) | MIC (Mycobacterium avium [2]): 16 mg/L (≈ 59.1 µM) | MIC (Mycobacterium avium [3]): 16 mg/L (≈ 59.1 µM) | MIC (Mycobacterium kansasii): < 0.03 mg/L | MIC [4]: < 0.03 mg/L

COC(=O)c1cnc(Cl)cn1
MIC [1, 6]: 4 mg/L (≈ 23.2 µM) | MIC (Mycobacterium avium [2]): 256 mg/L (≈ 1480 µM) | MIC (Mycobacterium avium [3]): 64 mg/L (≈ 371 µM) | MIC (Mycobacterium kansasii): 2 mg/L (≈ 11.6 µM) | MIC [4]: 8 mg/L (≈ 46.4 µM)

CCCCCCCCCCCC(C)OC(=O)c1cnc(Cl)cn1 (centres undefined)
MIC [1, 6]: 2 mg/L (≈ 5.87 µM) | MIC (Mycobacterium avium [2]): 256 mg/L (≈ 751 µM) | MIC (Mycobacterium avium [3]): 32 mg/L (≈ 93.9 µM) | MIC (Mycobacterium kansasii): 0.06 mg/L (≈ 0.176 µM) | MIC [4]: 0.5 mg/L (≈ 1.47 µM)

C=CCOC(=O)c1cnc(Cl)cn1
MIC [1, 6]: 1 mg/L (≈ 5.04 µM) | MIC (Mycobacterium avium [2]): 64 mg/L (≈ 322 µM) | MIC (Mycobacterium avium [3]): 64 mg/L (≈ 322 µM) | MIC (Mycobacterium kansasii): < 1 mg/L | MIC [4]: 1 mg/L (≈ 5.04 µM)

NC(=O)c1cnccn1 [PYRAZINAMIDE]
MIC [1, 6]: 16 mg/L (≈ 130 µM) | MIC (Mycobacterium avium [2]): > 2050 mg/L | MIC (Mycobacterium kansasii): 2050 mg/L (≈ 16600 µM) | MIC [4]: 32 mg/L (≈ 260 µM) | MIC (Mycobacterium avium [5]): > 2050 mg/L

O=C(O)c1cnccn1 [PYRAZINOIC ACID]
MIC [1, 6]: 32 mg/L (≈ 258 µM) | MIC (Mycobacterium avium [2]): > 1020 mg/L | MIC (Mycobacterium kansasii): 256 mg/L (≈ 2060 µM) | MIC [4]: 32 mg/L (≈ 258 µM) | MIC (Mycobacterium avium [5]): > 1020 mg/L
